Assay results as given in ChEMBL document CHEMBL1153427, “1-Sulfonyl-4-acylpiperazines as selective cannabinoid-1 receptor (CB1R) inverse agonists for the treatment of obesity” (J Med Chem, 2009).

What was measured:
Cannabinoid receptor 1 [1] = biological target: T1, Cannabinoid receptor 1 (Homo sapiens, UniProt P21554); assay: Inverse agonist activity at human recombinant CB1R expressed in CHO cells assessed as increase in forskolin-stimulated cAMP level; assay type: functional, cell-based
In short: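 Recombinant CB1R-CHO cells were incubated with test compound across a range of concentrations, plus forskolin and the phosphodiesterase inhibitor IBMX. Buffer was Earle's balanced salt solution with 5 mM MgCl₂, 10 mM HEPES pH 7.3 and 1 mg/mL BSA, for 30 min at room temperature, with cAMP read out.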

Cannabinoid receptor 1 [2] = biological target: T1, Cannabinoid receptor 1; assay: Displacement of [3H]CP-55940 from human recombinant CB1R expressed in CHO cells; assay type: cell-based
In short: (§1)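 Radioligand competition used 0.5 nM [³H]CP55940 with recombinant human CB1R-CHO or CB2R-CHO membranes. Bound and free ligand were separated by filtration, and IC₅₀ came from nonlinear curve fitting.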

Cannabinoid receptor 2 = Cannabinoid receptor 2 (Homo sapiens, UniProt P34972); assay: Displacement of [3H]CP-55940 from human recombinant CB2R expressed in CHO cells; assay type: cell-based; in short: as §1
Chain of Cannabinoid receptor 2 (P34972 whole entry): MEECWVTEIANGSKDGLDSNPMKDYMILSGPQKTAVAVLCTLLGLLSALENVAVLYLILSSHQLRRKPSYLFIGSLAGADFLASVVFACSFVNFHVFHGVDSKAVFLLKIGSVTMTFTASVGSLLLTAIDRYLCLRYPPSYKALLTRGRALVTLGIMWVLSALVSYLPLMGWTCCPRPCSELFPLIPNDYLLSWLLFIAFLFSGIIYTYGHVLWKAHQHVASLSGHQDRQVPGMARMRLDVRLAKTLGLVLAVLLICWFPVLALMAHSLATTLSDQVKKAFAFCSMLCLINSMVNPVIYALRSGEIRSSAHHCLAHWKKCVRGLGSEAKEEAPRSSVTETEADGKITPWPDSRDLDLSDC

[3] = biological target: Voltage-gated inwardly rectifying potassium channel KCNH2 (Homo sapiens, UniProt Q12809); assay: Inhibition of human ERG by MK-0499 binding assay
Chain of Voltage-gated inwardly rectifying potassium channel KCNH2 (Q12809 whole entry): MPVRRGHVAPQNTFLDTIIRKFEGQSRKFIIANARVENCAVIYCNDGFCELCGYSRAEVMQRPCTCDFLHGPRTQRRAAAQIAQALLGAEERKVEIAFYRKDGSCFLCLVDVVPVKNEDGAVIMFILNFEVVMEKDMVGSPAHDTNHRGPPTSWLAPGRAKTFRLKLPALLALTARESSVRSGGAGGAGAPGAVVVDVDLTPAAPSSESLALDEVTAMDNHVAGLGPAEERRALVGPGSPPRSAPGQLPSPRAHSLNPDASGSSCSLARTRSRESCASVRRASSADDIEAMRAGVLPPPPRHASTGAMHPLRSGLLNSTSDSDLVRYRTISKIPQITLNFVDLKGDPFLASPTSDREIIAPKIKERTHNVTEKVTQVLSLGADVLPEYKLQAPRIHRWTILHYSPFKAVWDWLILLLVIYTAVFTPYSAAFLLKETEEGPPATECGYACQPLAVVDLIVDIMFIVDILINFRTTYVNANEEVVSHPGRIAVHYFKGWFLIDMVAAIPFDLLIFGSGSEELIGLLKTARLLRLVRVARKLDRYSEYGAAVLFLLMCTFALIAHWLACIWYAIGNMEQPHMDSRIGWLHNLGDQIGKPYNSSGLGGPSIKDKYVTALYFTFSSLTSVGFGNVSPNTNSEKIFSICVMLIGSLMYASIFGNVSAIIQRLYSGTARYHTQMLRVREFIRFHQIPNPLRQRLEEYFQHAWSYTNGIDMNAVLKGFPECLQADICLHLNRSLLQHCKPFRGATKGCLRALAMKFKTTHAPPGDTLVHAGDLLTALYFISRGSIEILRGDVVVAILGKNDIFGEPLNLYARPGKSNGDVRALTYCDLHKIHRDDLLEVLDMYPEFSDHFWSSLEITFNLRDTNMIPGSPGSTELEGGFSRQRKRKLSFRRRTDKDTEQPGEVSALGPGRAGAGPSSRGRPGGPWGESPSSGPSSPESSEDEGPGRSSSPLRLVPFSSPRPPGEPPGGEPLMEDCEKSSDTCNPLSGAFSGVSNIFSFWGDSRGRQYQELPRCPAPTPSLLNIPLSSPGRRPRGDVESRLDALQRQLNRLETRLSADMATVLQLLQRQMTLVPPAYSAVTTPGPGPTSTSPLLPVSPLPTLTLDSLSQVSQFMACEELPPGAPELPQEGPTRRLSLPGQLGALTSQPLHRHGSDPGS

T1 sequence (P21554 whole entry): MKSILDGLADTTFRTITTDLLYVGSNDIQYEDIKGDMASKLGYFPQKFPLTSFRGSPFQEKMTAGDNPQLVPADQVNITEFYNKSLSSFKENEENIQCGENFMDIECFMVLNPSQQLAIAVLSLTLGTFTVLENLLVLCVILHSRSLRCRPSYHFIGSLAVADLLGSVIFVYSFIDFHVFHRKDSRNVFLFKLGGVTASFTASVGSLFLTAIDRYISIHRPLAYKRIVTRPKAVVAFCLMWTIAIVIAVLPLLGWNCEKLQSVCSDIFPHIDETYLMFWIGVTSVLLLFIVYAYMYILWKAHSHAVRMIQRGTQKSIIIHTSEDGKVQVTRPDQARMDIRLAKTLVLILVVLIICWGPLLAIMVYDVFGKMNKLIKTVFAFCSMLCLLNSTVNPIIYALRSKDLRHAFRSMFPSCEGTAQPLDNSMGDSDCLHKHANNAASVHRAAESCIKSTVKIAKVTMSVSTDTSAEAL

EC50 (Cannabinoid receptor 1 [1])	IC50 (Cannabinoid receptor 1 [2])	IC50 (Cannabinoid receptor 2)	Compound	IC50 [3]
1.1 nM	400 nM	> 10000 nM	Cc1cc(C)cc(S(=O)(=O)N2CCN(C(=O)C3CCCCC3)CC2)c1	–
0.6 nM	700 nM	–	CC1(C)CN(S(=O)(=O)c2cccc3ccccc23)CCN1C(=O)C1CCCCC1	–
6 nM	200 nM	> 10000 nM	O=C(C1CCCCC1)N1CCN(S(=O)(=O)c2cccc(-c3ccccc3)c2)CC1	–
–	20 nM	> 10000 nM	Cc1[nH]ncc1-c1cc(C(F)(F)F)cc(S(=O)(=O)N2CCN(C(=O)[C@@H]3C[C@H]3c3ccc(C(F)(F)F)cc3)CC2)c1	–
–	7 nM	> 10000 nM	O=C([C@@H]1C[C@H]1c1ccc(C(F)(F)F)cc1)N1CCN(S(=O)(=O)c2cc(-n3cncn3)cc(C(F)(F)F)c2)CC1	–
–	8 nM	–	CC(C)(C)C(=O)Oc1cc(C(F)(F)F)cc(S(=O)(=O)N2CCN(C(=O)[C@@H]3C[C@H]3c3ccc(C(F)(F)F)cc3)CC2)c1	–
11 nM	400 nM	–	CC(C(=O)N1CCN(S(=O)(=O)c2cc(Cl)cc(Cl)c2)CC1)c1ccc(C(F)(F)F)cc1 (stereo in doubt; 20b)	–
–	0.6 nM	> 10000 nM	O=C([C@@H]1C[C@H]1c1ccc(C(F)(F)F)cc1)N1CCN(S(=O)(=O)c2cc(-n3nccn3)cc(C(F)(F)F)c2)CC1	–
> 10000 nM	4200 nM	–	O=C(C1CCCCC1)N1CCN(S(=O)(=O)c2cccc(C(F)(F)F)c2)CC1	–
0.3 nM	220 nM	–	CC(C(=O)N1CCN(S(=O)(=O)c2cc(Cl)cc(Cl)c2)CC1)c1ccccc1 (racemic)	–
0.5 nM	26 nM	–	O=C(CCc1ccc(C(F)(F)F)cc1)N1CCN(S(=O)(=O)c2cc(Cl)cc(Cl)c2)CC1	–
–	4 nM	> 10000 nM	O=C([C@@H]1C[C@H]1c1ccc(C(F)(F)F)cc1)N1CCN(S(=O)(=O)c2cc(CCO)cc(C(F)(F)F)c2)CC1	900 nM
1500 nM	9700 nM	–	O=C(C1CC1)N1CCN(S(=O)(=O)c2c(Cl)cccc2Cl)CC1	–
1 nM	5 nM	> 10000 nM	O=C(Cc1ccc(C(F)(F)F)cc1)N1CCN(S(=O)(=O)c2cc(C(F)(F)F)cc(C(F)(F)F)c2)CC1	–
0.6 nM	95 nM	> 10000 nM	O=C(C1CCCCC1)N1CCN(S(=O)(=O)c2cccc3ccccc23)CC1	–
–	200 nM	> 10000 nM	O=C([C@@H]1C[C@H]1c1ccc(C(F)(F)F)cc1)N1CCN(S(=O)(=O)c2cc(-c3noc(=O)[nH]3)cc(C(F)(F)F)c2)CC1	–
4.6 nM	150 nM	–	O=C(Cc1cccc(C(F)(F)F)c1)N1CCN(S(=O)(=O)c2cc(Cl)cc(Cl)c2)CC1	–

More lines, now with the values behind:

Compound	EC50 (Cannabinoid receptor 1 [1])	IC50 (Cannabinoid receptor 1 [2])	IC50 (Cannabinoid receptor 2)	IC50 [3]
O=C(c1ccccc1)N1CCN(S(=O)(=O)c2cc(C(F)(F)F)cc(C(F)(F)F)c2)CC1	> 10000 nM	> 10000 nM	–	–
O=C(Cc1ccc(C(F)(F)F)cc1)NC1CN(S(=O)(=O)c2cc(C(F)(F)F)cc(C(F)(F)F)c2)C1	> 10000 nM	> 10000 nM	–	–
O=C(C1CCCCC1)N1CCN(S(=O)(=O)c2cccc3ccccc23)CC1C(F)(F)F (stereo not given)	2.5 nM	290 nM	–	–
O=C(C1CCCCC1)N1CCN(S(=O)(=O)c2cc(C(F)(F)F)cc(C(F)(F)F)c2)CC1	1 nM	–	> 10000 nM	–
CC1CN(S(=O)(=O)c2cccc3ccccc23)CCN1C(=O)C1CCCCC1 (stereo not given)	7 nM	310 nM	–	–
O=C([C@@H]1C[C@H]1c1ccc(C(F)(F)F)cc1)N1CCN(S(=O)(=O)c2cc(-c3n[nH]c(=O)[nH]3)cc(C(F)(F)F)c2)CC1	–	400 nM	> 10000 nM	–
O=C([C@@H]1C[C@H]1c1ccc(C(F)(F)F)cc1)N1CCN(S(=O)(=O)c2cc(C(F)(F)F)cc(C(F)(F)CO)c2)CC1	–	5 nM	> 10000 nM	–
O=C(C1CCCCC1)N1C2CCC1CN(S(=O)(=O)c1cccc3ccccc13)C2	300 nM	3100 nM	–	–
COc1cc(C(F)(F)F)cc(S(=O)(=O)N2CCN(C(=O)[C@@H]3C[C@H]3c3ccc(C(F)(F)F)cc3)CC2)c1	–	0.5 nM	–	–
O=C(Cc1ccccc1)N1CCN(S(=O)(=O)c2cc(Cl)cc(Cl)c2)CC1	2 nM	800 nM	–	–
Nc1nnc(-c2cc(C(F)(F)F)cc(S(=O)(=O)N3CCN(C(=O)[C@@H]4C[C@H]4c4ccc(C(F)(F)F)cc4)CC3)c2)o1	–	400 nM	> 10000 nM	–
O=C([C@@H]1C[C@H]1c1ccc(C(F)(F)F)cc1)N1CCN(S(=O)(=O)c2cc(-c3ncon3)cc(C(F)(F)F)c2)CC1	–	0.3 nM	> 10000 nM	–
O=C(C1CCCCC1)N1CCN(S(=O)(=O)c2cc(Cl)cc(Cl)c2)CC1	0.5 nM	–	> 10000 nM	–
O=C(C1CCCCC1)N1C2CC1CN(S(=O)(=O)c1cccc3ccccc13)C2	900 nM	> 10000 nM	–	–
